# Measured values taken from PMC10733988 (ACS Omega, 2023).
# How the values were obtained:
# Recombinant human MAO-A = biological target: T1, Recombinant human MAO-A (Homo sapiens, UniProt P21397); assay: MAO-A inhibition enzyme assay; assay type: biochemical; conditions: for remaining activity at 10 µM: read-out: residual activities at 10 μM (%) MAO-A
# T1 sequence (P21397 1-527): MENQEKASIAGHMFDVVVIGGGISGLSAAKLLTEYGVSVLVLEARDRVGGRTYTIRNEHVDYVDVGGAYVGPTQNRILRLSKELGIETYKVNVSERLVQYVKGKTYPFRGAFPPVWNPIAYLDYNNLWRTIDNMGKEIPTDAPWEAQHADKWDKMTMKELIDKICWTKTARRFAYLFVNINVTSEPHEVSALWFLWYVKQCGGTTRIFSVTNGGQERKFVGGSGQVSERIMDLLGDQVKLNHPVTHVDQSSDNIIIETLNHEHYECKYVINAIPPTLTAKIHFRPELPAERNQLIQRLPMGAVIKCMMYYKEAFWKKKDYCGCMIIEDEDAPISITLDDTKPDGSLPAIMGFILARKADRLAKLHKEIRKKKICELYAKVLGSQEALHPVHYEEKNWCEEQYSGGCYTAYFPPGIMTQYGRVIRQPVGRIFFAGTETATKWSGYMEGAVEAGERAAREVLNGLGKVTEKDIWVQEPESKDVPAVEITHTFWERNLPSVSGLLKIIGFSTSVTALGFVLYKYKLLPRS
# Recombinant human MAO-B [1] = biological target: T2, Recombinant human MAO-B (Homo sapiens, UniProt P27338); assay: MAO-B inhibition enzyme assay; assay type: biochemical; conditions: for remaining activity at 10 µM: read-out: residual activities at 10 μM (%) MAO-B; for SI (selectivity index): IC50 for MAO-A / IC50 for MAO-B
# T2 sequence (P27338 1-520): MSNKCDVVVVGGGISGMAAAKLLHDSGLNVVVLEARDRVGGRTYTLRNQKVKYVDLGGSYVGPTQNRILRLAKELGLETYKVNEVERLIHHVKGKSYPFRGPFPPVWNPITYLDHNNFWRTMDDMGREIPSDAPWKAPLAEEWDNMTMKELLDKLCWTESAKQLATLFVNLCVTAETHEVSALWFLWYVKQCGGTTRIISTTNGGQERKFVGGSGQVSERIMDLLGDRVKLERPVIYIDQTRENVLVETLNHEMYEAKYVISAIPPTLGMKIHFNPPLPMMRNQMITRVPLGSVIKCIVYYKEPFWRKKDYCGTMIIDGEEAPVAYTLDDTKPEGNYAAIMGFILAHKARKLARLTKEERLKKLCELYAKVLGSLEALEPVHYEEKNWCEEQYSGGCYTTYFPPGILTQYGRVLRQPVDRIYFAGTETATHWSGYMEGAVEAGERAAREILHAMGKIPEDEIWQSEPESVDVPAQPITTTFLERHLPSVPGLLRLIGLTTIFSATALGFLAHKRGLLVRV
# Recombinant human MAO-B [2] = biological target: T2, Recombinant human MAO-B; assay: Reversibility of MAO-B inhibition by dialysis; assay type: biochemical; conditions: dialysis method
# Recombinant human MAO-B [3] = biological target: T2, Recombinant human MAO-B; assay: MAO-B enzyme kinetics; assay type: biochemical; conditions: for type of MAO-B inhibition: Lineweaver-Burk plot
# In short: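 Recombinant human MAO-B in 50 mM sodium phosphate (pH 7.2), 25 °C, 30 min. Benzylamine was the substrate, tested at five concentrations, and product formation was followed continuously as absorbance change at 250 nm. Reactions were started by adding substrate to the enzyme mixture, with three inhibitor conditions per test compound. Inhibition type came from Lineweaver–Burk plots and Ki from secondary plots.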
# BBB permeability assay = assay type: in vitro ADME; conditions: for Papp / prediction (BBB permeation): PAMPA; for prediction (BBB permeation): class from Pe
# In short: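 Passive BBB permeation is estimated with a non-cell PAMPA: a filter membrane (0.45 µm pore, 125 µm thick) soaked in n-dodecane sits between donor and acceptor wells. Test compound stocks (10 mM in DMSO, kept at 0 °C) are diluted in buffer to final 1, 0.1 and 0.01 mM, with DMSO below 1% (v/v). Pe is calculated from donor and receptor absorbance, filter area (0.45 cm²), compartment volumes and time.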
SMILES,IC50 (Recombinant human MAO-A) [µM],remaining activity at 10 µM (Recombinant human MAO-A) [%],IC50 (Recombinant human MAO-B [1]) [µM],remaining activity at 10 µM (Recombinant human MAO-B [1]) [%],SI (selectivity index) (Recombinant human MAO-B [1]),reversibility of MAO-B inhibition (Recombinant human MAO-B [2]),Ki (Recombinant human MAO-B [3]) [µM],type of MAO-B inhibition (Recombinant human MAO-B [3]),Papp (BBB permeability assay) [×10⁻⁶ cm/s],prediction (BBB permeation) (BBB permeability assay),Pe (cm/s) (BBB permeability assay; PAMPA effective permeability)
O=C(NN=Cc1ccc(Cl)cc1)c1ccccc1 [ACH1],> 40,96 ± 8.49,0.36 ± 0.04,10.7 ± 2.52,,,,,,,
O=C(NN=Cc1ccc(Cl)cc1)c1ccc(F)cc1 [ACH12],4.85 ± 0.83,37.6 ± 2.24,5.6 ± 0.1,33.8,0.87,,,,,,
O=C(NN=Cc1ccc(F)cc1)c1ccc(F)cc1 [ACH14],19.6 ± 1.41,63.8 ± 1.76,0.15 ± 0.02,-14.4,130.47,reversible inhibitors of MAO-B,0.1 ± 0.038,competitive MAO-B inhibitors,4.98,CNS+ (Pe > 4.00 × 10^–6 cm/s: CNS+ (high permeation)),
O=C(NN=Cc1ccc(F)cc1)c1ccc(Cl)cc1 [ACH6],> 40,117 ± 1.86,8 ± 0.037,46.4 ± 1.68,> 5.00,,,,,,
O=C(NN=Cc1ccc(Br)cc1)c1ccc(Cl)cc1 [ACH5],> 40,70.6 ± 4.16,1.54 ± 0.04,35.8 ± 1.88,> 25.97,,,,,,
O=C(NN=Cc1ccc(Br)cc1)c1ccc(F)cc1 [ACH13],11.6 ± 0.07,38.5 ± 5.44,0.18 ± 0.01,-50.9,64.44,,,,,,
O=C(NN=Cc1ccc(Cl)cc1)c1ccc(Cl)cc1 [ACH4],> 40,92.1 ± 1.86,0.37 ± 0.006,20.2 ± 1.68,> 108.11,,,,,,
O=C(NN=Cc1ccc(Br)cc1)c1ccccc1 [ACH2],> 40,131 ± 2.9,1.65 ± 0.21,30.2 ± 0.95,,,,,,,
O=C(NN=Cc1ccc(F)cc1)c1ccc(Br)cc1 [ACH10],23.4 ± 0.56,61.8 ± 6.24,0.14 ± 0.011,11.7 ± 1.42,167.29,reversible inhibitors of MAO-B,0.097 ± 0.0021,competitive MAO-B inhibitors,5.12,CNS+ (Pe > 4.00 × 10^–6 cm/s: CNS+ (high permeation)),
O=C(NN=Cc1ccc(F)cc1)c1ccccc1 [ACH3],> 40,109 ± 7.07,0.22 ± 0.02,7.08 ± 1.25,,,,,,,
O=C(NN=Cc1ccc(Cl)cc1)c1ccc(Br)cc1 [ACH8],20.2 ± 0.57,59.6 ± 3.12,0.2 ± 0.09,18.3 ± 3.45,101.10,,,,,,
O=C(NN=Cc1ccccc1)c1ccc(Cl)cc1 [ACH7],> 40,127 ± 3.48,12.8 ± 0.026,43.5 ± 4.56,> 3.13,,,,,,
O=C(NN=Cc1ccc(Br)cc1)c1ccc(Br)cc1 [ACH9],> 40,101 ± 1.86,> 40,98.2,,,,,,,
O=C(NN=Cc1ccccc1)c1ccc(Br)cc1 [ACH11],> 40,102 ± 4.64,5.2 ± 0.056,39 ± 5.61,> 7.69,,,,,,
"C#CCN(C)[C@H](C)Cc1ccccc1 [selegiline, reference compound]",,,,,,,,,,CNS+ (Pe > 4.00 × 10^–6 cm/s: CNS+ (high permeation)),5.69 ± 0.04
